Shown are actives, neighbours in structure and some others; about 2.3% of the full set was active somewhere.
V1R ag counter: activates human V1a receptor in oxytocin agonist counter-screen; CHO-V1R cells, Fluo-8 calcium fluorescence, agonist mode; 0% DMSO, 100% 3 nM vasopressin; activation, % at 3 µM; 320,000 tested, 0.25% active; AID 2797;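 active = activation above the mean activation of all tested compounds plus 3 SD, per screening run, cut at about 20% in these data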;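 also: signal is peak over basal fluorescence ratio across a 100 second FLIPR read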
Target sequence (P37288 whole entry, looked up): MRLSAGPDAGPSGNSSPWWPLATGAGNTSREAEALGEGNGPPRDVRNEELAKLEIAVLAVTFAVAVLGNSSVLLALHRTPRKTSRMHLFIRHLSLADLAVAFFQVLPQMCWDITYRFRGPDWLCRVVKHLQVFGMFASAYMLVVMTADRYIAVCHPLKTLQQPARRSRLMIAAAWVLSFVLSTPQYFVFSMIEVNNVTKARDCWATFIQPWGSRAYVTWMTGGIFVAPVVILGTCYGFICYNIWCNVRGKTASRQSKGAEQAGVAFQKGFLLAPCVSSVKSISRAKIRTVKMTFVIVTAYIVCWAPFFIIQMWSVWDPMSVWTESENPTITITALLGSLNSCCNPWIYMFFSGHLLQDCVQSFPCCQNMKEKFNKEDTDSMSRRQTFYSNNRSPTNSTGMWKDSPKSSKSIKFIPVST
TAAR1 antagonist: antagonists of human TAAR1; CHO RD-HGA16 TAAR1, Fluo-8 calcium fluorescence, antagonist; inhibition, % at 3 µM; Q96RJ0; 360,000 tested, 1.5% active; AID 624466;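 active = inhibition above a per-plate cutoff, the mean inhibition of test compounds on that plate plus 3 SD, cut at about 49% in these data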
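Assay system: RD-HGA16 CHO cells with stable hTAAR1 and Gα16 / Reagent: EC80 β-phenethylamine stimulus / Doses: 3 µM, single point / Timing: dye loading 75 min at 37 °C, then 30 min room temperature / Measured by: Fluo-8 intracellular calcium dye fluorescence, real-time kinetic reads / Controls: vehicle wells and EC80 agonist wells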
TAAR1 ag: agonists of human TAAR1; Q96RJ0; CHO RD-HGA16 TAAR1, Fluo-8 calcium fluorescence; vehicle wells 0%, saturating PEA agonist 100%; activation, % at 3 µM; 360,000 tested, 0.99% active; AID 624467;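 active = activation above the mean activation of all test compounds in the run plus 3 SD, cut at about 38% in these data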
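Assay system: CHO-derived RD-HGA16 cells with stable Gα16 and human TAAR1; timing: 17-24 h seeding, 75 min 37 °C dye, 30 min RT; read-out: % activation from peak over basal fluorescence ratio, DMSO-to-PEA scaled; measured by: kinetic Fluo-8 calcium fluorescence; benchmarks: low control DMSO, high control PEA (EC100); doses: 3 µM single concentration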
OXTR ag: agonists of human oxytocin receptor; AID 2435; activation, % at 3 µM; 320,000 tested, 0.32% active; CHO-OTR cells, Fluo-8 calcium fluorescence; normalized: DMSO 0%, oxytocin 100%;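 active = activation above the mean of all tested compounds plus 3 SD, cutoff set per screening run, cut at about 20% in these data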;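 also: peak over basal fluorescence ratio from a 100 s FLIPR kinetic read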
Target sequence (P30559 whole entry, looked up): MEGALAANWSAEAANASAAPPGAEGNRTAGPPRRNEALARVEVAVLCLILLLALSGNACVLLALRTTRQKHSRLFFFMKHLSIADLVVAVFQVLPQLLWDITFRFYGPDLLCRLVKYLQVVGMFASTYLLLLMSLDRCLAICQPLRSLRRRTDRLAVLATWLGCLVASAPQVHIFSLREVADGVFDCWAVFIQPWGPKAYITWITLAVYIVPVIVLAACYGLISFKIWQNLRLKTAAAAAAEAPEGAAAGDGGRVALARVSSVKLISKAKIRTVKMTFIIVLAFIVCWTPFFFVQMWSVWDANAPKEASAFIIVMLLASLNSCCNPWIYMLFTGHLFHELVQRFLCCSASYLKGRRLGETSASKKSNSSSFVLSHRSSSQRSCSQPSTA
OXTR potentiate: potentiates the human oxytocin receptor response | P30559 | CHO-OTR cells, Fluo-8 calcium fluorescence, potentiator mode; 0% = oxytocin EC15, 100% = EC100 | activation, % at 3 µM | 320,000 tested, 0.061% active | AID 2445;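 active = activation above that plate's cutoff, the mean activation of tested compounds plus 3 SD, cut at about 6.6% in these data, passing the limit was not always enough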
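Assay system: CHO-OTR cells, human receptor / Also added: oxytocin at about EC15, sub-maximal agonist stimulus / Dosing: single dose, 3.0 µM nominal final compound concentration / Incubation: 6 min pre-incubation, 100 s read / Technique: Fluo-8 calcium dye fluorescence / Read-out: % activation vs EC15 and EC100 oxytocin / Benchmarks: EC15 oxytocin low, 75 nM oxytocin high / Replicates: singlicate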
TAAR1 ag confirm: human TAAR1 agonism, confirmed. activation, % at 3 µM. 2,400 tested, 82% active. shares compounds with TAAR1 ag. CHO RD-HGA16 TAAR1, Fluo-8 calcium fluorescence; scaled: DMSO 0%, maximal phenethylamine 100%;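 active = activation above a cutoff set at the run's mean compound activation plus 3 SD, cut at about 39% in these data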
Ga16 nonsel ag: nonselective agonism, TAAR1 counter-screen; shares compounds with TAAR1 ag; AID 651787; CHO-Ga16 parental, Fluo-8 calcium fluorescence; normalized to maximal ATP response, DMSO zero; 2,400 tested, 50% active; activation, % at 3 µM;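 active = activation above the run cutoff, the mean activation over all tested wells plus 3 SD, cut at about 12% in these data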
TAAR1 desensitize: human TAAR1 agonist that also desensitizes the receptor; shares compounds with TAAR1 ag; CHO RD-HGA16 hTAAR1, Fluo-8 calcium, beta-PEA response inhibition; inhibition, % at 3 µM; 2,400 tested, 46% active;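 active = inhibition above the run cutoff, the mean inhibition of all test compounds plus 3 SD, cut at about 49% in these data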;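 also: beta-PEA stimulus applied at its EC80; loss of beta-PEA calcium signal after compound pretreatment read as receptor desensitization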
Ga16 antag count: nonselective Ga16 antagonism, counter-screen | shares compounds with TAAR1 ag | CHO-Ga16 ATP-induced calcium, Fluo-8 fluorescence | inhibition, % at 3 µM | 2,400 tested, 39% active | AID 651952;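 active = inhibition above the plate's mean compound inhibition plus 3 SD, computed per plate, cut at about 22% in these data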
Each line names hits and unclear results; the compound was inactive in the other large screens (follow-up assays come after a bar, where shown).

FC(F)(F)c1cc(CCN2CCNC[C@@H]2CC2CCCCC2)cc(C(F)(F)F)c1	TAAR1 ag 61 | TAAR1 ag confirm 52 | Ga16 nonsel ag 60 | TAAR1 desensitize inactive | Ga16 antag count 68
COc1cc(CNc2ncnc3c2ncn3[C@H]2CN(CCc3ccccc3)C[C@@H](CO)O2)cc(OC)c1OC	TAAR1 ag 59 (no result: V1R ag counter, OXTR ag, OXTR potentiate) | TAAR1 ag confirm 64 | Ga16 nonsel ag inactive | TAAR1 desensitize inactive | Ga16 antag count inactive
c1ccc(CC2CCCNC2)cc1 (configuration not stated)	TAAR1 ag 44 | TAAR1 ag confirm 61 | Ga16 nonsel ag inactive | TAAR1 desensitize inactive | Ga16 antag count inactive
O=C(Nc1nnc(-c2cccs2)o1)c1cccc(C(F)(F)F)c1	TAAR1 ag 90 | TAAR1 ag confirm 45 | Ga16 nonsel ag 51 | TAAR1 desensitize inactive | Ga16 antag count 25
Cc1ccccc1NC(NC(=O)OCCn1c([N+](=O)[O-])cnc1C)C(Cl)(Cl)Cl (configuration not stated)	none
COc1cc(CN2CCN(c3ncc(Cc4ccccc4)cn3)CC2)cc(OC)c1	none (no result: V1R ag counter, OXTR ag, OXTR potentiate)
O=C(N/N=C/c1ccco1)c1cc(-c2ccc3ccccc3c2)n[nH]1	TAAR1 antagonist 71, TAAR1 ag 48 | TAAR1 ag confirm 67 | Ga16 nonsel ag 53 | TAAR1 desensitize 96 | Ga16 antag count 88
CC(/C=N/n1cnnc1)=C\c1ccccc1	TAAR1 ag 102 | TAAR1 ag confirm 87 | Ga16 nonsel ag 63 | TAAR1 desensitize inactive | Ga16 antag count inactive
CCN(CC)c1ccc(C(=O)NNC(=O)CCNC(=O)c2ccccc2)cc1	none
COc1ccccc1NS(=O)(=O)c1ccc(C(=O)N2CCCC(C(F)(F)F)C2)cc1 (configuration not stated)	none
COC(=O)c1cccc(-n2c(C)cc(O)cc2=O)c1	none (no result: V1R ag counter, OXTR ag, OXTR potentiate)
O=C(N[C@@H](Cc1cccnc1)C(=O)N1CCC[C@H]1C(=O)NCCc1ccccc1Cl)C1CCCC1	TAAR1 antagonist 73, TAAR1 ag 80 (no result: V1R ag counter, OXTR ag, OXTR potentiate) | TAAR1 ag confirm 80 | Ga16 nonsel ag inactive | TAAR1 desensitize 86 | Ga16 antag count inactive
COc1ccc(OCC(=O)NNC(=S)NC(=O)C2CC2)cc1	none (no result: V1R ag counter, OXTR ag, OXTR potentiate)
S=C(Nc1ccc(Cl)c(Cl)c1)NC1CCN(Cc2ccccc2)CC1	V1R ag counter 39, TAAR1 antagonist 74, TAAR1 ag 112, OXTR ag 42 | TAAR1 ag confirm 98 | Ga16 nonsel ag 57 | TAAR1 desensitize 89 | Ga16 antag count 67
Cc1cc(N2CCN(C(C(=O)NC3CCCC3)C(C)C)CC2)c2ccccc2n1 (configuration not stated)	none (no result: V1R ag counter, OXTR ag, OXTR potentiate)
C/C(NCCc1ccccc1)=C1/CCOC1=O	TAAR1 antagonist 90, TAAR1 ag 91 (no result: V1R ag counter, OXTR ag, OXTR potentiate) | TAAR1 ag confirm 98 | Ga16 nonsel ag inactive | TAAR1 desensitize 88 | Ga16 antag count inactive
COCc1[nH]nc2c1C(c1ccc(F)cc1)N(c1ccc(OC)cc1)C2=O (configuration not stated)	none (no result: V1R ag counter, OXTR ag, OXTR potentiate)
CC(=NCCc1ccccc1)C1=C(O)COC1=O	TAAR1 ag 83 | TAAR1 ag confirm 78 | Ga16 nonsel ag inactive | TAAR1 desensitize inactive | Ga16 antag count inactive
O=C1CC2CCCC(C1)S2=O (configuration not stated)	none (no result: V1R ag counter, OXTR ag, OXTR potentiate)
CCOC(=O)C1=C(COC(=O)/C=C/c2ccccc2Cl)NC(=O)NC1C (configuration not stated)	none
O=C(Nc1cccc(-c2cnc3ccccc3n2)c1)c1ccncc1	none
COc1ccc(Br)cc1/C(C)=N/NC1=NCCN1	none
COc1cccc(C2c3[nH]c4ccccc4c3C[C@H]3C(=O)N(c4ccccc4C(=O)N4CCC(C(=O)O)CC4)C(=O)N23)c1 (some centres not stated)	none
CCCCCOc1ccc(Br)cc1/C(C)=N/NC1=NCCN1	TAAR1 ag 62 | TAAR1 ag confirm 62 | Ga16 nonsel ag 12 | TAAR1 desensitize inactive | Ga16 antag count inactive
COc1cc(C(=O)NNC(=S)NC(=O)c2ccc(Cl)cc2)cc(OC)c1OC	V1R ag counter 34, TAAR1 antagonist 86, TAAR1 ag 141, OXTR ag 37 | TAAR1 ag confirm 93 | Ga16 nonsel ag 84 | TAAR1 desensitize 67 | Ga16 antag count 43
CCOC(=O)c1cc2c(ccn2-c2ccc(F)cc2)n1CC(=O)N(CC)CC	none
COc1ccc(C2C=CC(=O)CC2)c(OC)c1 (configuration not stated)	none (no result: V1R ag counter, OXTR ag, OXTR potentiate)
Nc1nc2c(ncn2[C@@H]2O[C@H](C(=O)NCCCc3ccccc3)[C@@H](O)[C@H]2O)c(=O)[nH]1	TAAR1 ag 56 (no result: V1R ag counter, OXTR ag, OXTR potentiate) | TAAR1 ag confirm 69 | Ga16 nonsel ag inactive | TAAR1 desensitize inactive | Ga16 antag count inactive
COc1ccc(C(=O)NC(=S)Nc2ccc(S(N)(=O)=O)cc2)cc1	none
COc1ccc(NC(=O)CCCc2nc3ccccc3c(=O)[nH]2)cc1Cl	none
COc1ccc(S(=O)(=O)N2CCCCC2)cc1NC(=O)CNc1ccccc1C(C)=O	none
COc1ccccc1CCn1cnc(C)c1CC(C)C	TAAR1 ag 76 (no result: V1R ag counter, OXTR ag, OXTR potentiate) | TAAR1 ag confirm 69 | Ga16 nonsel ag inactive | TAAR1 desensitize inactive | Ga16 antag count inactive
CCC1(c2ccccc2)NC(=O)N(CC(=O)N2CCc3ccccc32)C1=O (configuration not stated)	none
CCCc1cc(=O)[nH]c(SCC(=O)NC2CCCc3ccccc32)n1 (configuration not stated)	none
c1ccc(CCn2nnnc2C(c2cccs2)N2CCN(Cc3ccc4c(c3)OCO4)CC2)cc1 (configuration not stated)	TAAR1 antagonist 73, TAAR1 ag 85 | TAAR1 ag confirm 95 | Ga16 nonsel ag inactive | TAAR1 desensitize 89 | Ga16 antag count inactive
O=C(Nc1ccc(F)c(Cl)c1)Nc1ccc(Cl)cn1	none
CC(C)C(=O)Nc1ncc(Cc2ccc(Cl)cc2)s1	none
CCN1C(=O)c2cccc3c(S(=O)(=O)N(C)C)ccc1c23	none (no result: V1R ag counter, OXTR ag, OXTR potentiate)
COc1ccc(Cc2nnc(NC(=O)CSc3ccccc3)s2)cc1	TAAR1 antagonist 50, TAAR1 ag 49 | TAAR1 ag confirm inactive | Ga16 nonsel ag inactive | TAAR1 desensitize inactive | Ga16 antag count inactive
CC(=O)c1ccc(N2CCN(C(=O)CCCn3c(=O)[nH]c4ccsc4c3=O)CC2)cc1	none
Fc1ccc(Nc2nc(N3CCOCC3)c3ccccc3n2)cc1	TAAR1 antagonist 63, TAAR1 ag 65 | TAAR1 ag confirm 65 | Ga16 nonsel ag inactive | TAAR1 desensitize inactive | Ga16 antag count inactive

Compound activity as filed in PubChem.
